In PMC12166256 (Clinical Pharmacology and Therapeutics, 2025):
Marks after values point to notes of the source that are not given here.

Key:
[1] = Food effect study: safety and tolerability; assay type: in vivo, human
Method in brief: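 Healthy males aged 18–55 with BMI 18–30 kg/m² were followed through dosing and a 6–8-day follow-up. Checks: physical examination, clinical laboratory tests, vital signs and 12-lead ECG, with adverse events coded in MedDRA. Events of special interest: ALT ≥2×ULN, QTcF ≥500 ms, Grade ≥2 photosensitivity, symptomatic overdose. Treatment-emergent events were summarised descriptively by organ class, preferred term and dose level for all exposed participants.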

[2] = cited from earlier work
[3] = Food effect study: plasma pharmacokinetics; assay type: in vivo, human; conditions: for AUC (0 to infinity), geometric mean / AUC (0 to infinity), mean ± SD / C max, geometric mean / C max, mean ± SD / t 1/2z, geometric mean / t 1/2z, mean ± SD / t lag, median / t max, median: 200 mg single dose
[4] = SAD study: plasma pharmacokinetics; assay type: in vivo, human; conditions: for plasma concentrations: SAD 5 mg, below the LLOQ
Method in brief: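 Healthy males aged 18–55 got single oral doses in six SAD cohorts (5–600 mg), 6 active and 2 placebo per cohort, all fasted. Plasma was drawn pre-dose and at 1, 2, 3, 4, 6, 8, 12, 18, 24, 36, 48, 60 and 72 h; 96 h only for dose levels 4–6. LC–MS/MS, LLOQ 2 ng/mL. Non-compartmental parameters; AUC excluded when extrapolation exceeded 30%.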

AUC higher in the fed state than in the fasted state ([3]; 200 mg): 18%
AUClast higher in the fed state than in the fasted state ([3]; 200 mg): 16%
C max higher in the fed state than in the fasted state ([3]; 200 mg): 14%
delay of maximum plasma concentrations, fed compared to fasted ([3]; 200 mg): 1 h
AUC (0 to infinity), geometric mean ([3]; fasted): (2,010) [26] ng·h/mL
AUC (0 to infinity), mean ± SD ([3]; fasted): 2,060 ± 539 ng·h/mL
C max, geometric mean ([3]; fasted): (119) [32] ng/mL
C max, mean ± SD ([3]; fasted): 123 ± 39.5 ng/mL
t 1/2z, geometric mean ([3]; fasted): (21.9) [23] h
t 1/2z, mean ± SD ([3]; fasted): 22.5 ± 5.23 h
t lag, median ([3]; fasted): 0.00 h
t max, median ([3]; fasted): 3.00 h
AUC (0 to infinity), geometric mean ([3]; fed): (2,340) [33] ng·h/mL
AUC (0 to infinity), mean ± SD ([3]; fed): 2,430 ± 815 ng·h/mL
C max, geometric mean ([3]; fed): (132) [35] ng/mL
C max, mean ± SD ([3]; fed): 138 ± 48.1 ng/mL
t 1/2z, geometric mean ([3]; fed): (27.3) [18] h
t 1/2z, mean ± SD ([3]; fed): 27.6 ± 4.84 h
t lag, median ([3]; fed): 0.00 h
t max, median ([3]; fed): 4.00 h
AUC geometric mean ratio, point estimate ([3]; 200 mg, fed vs. fasted): 1.18
AUClast geometric mean ratio, point estimate ([3]; 200 mg, fed vs. fasted): 1.16
C max geometric mean ratio, point estimate ([3]; 200 mg, fed vs. fasted): 1.14
effect of food on the PK characteristics ([3]; high-fat meal): no relevant effects
plasma concentrations [4]: < 2 ng/mL
C max, geometric mean ([4]; SAD 20 mg fasted): (5.12) [24] ng/mL
C max, mean ± SD ([4]; SAD 20 mg fasted): 5.25 ± 1.24 ng/mL
t last, median ([4]; SAD 20 mg fasted): 18.05 h
t max, median ([4]; SAD 20 mg fasted): 5.00 h
AUC (0 to infinity), mean ([4]; SAD 20 mg fasted, n = 1): 101 ^b ± NC ng·h/mL
t 1/2z, geometric mean ([4]; SAD 20 mg fasted, n = 5): (13.6) [48] h
t 1/2z, mean ([4]; SAD 20 mg fasted, n = 5): 15.0 ^c ± 7.21 h
AUC (0 to infinity), geometric mean ([4]; SAD 60 mg fasted): (409) [25] ng·h/mL
AUC (0 to infinity), mean ± SD ([4]; SAD 60 mg fasted): 420 ± 103 ng·h/mL
C max, geometric mean ([4]; SAD 60 mg fasted): (20.5) [24] ng/mL
C max, mean ± SD ([4]; SAD 60 mg fasted): 21.0 ± 5.08 ng/mL
t 1/2z, geometric mean ([4]; SAD 60 mg fasted): (20.9) [28] h
t 1/2z, mean ± SD ([4]; SAD 60 mg fasted): 21.6 ± 6.14 h
t last, median ([4]; SAD 60 mg fasted): 48.00 h
t max, median ([4]; SAD 60 mg fasted): 2.50 h
AUC (0 to infinity), geometric mean ([4]; SAD 180 mg fasted): (2,330) [32] ng·h/mL
AUC (0 to infinity), mean ± SD ([4]; SAD 180 mg fasted): 2,450 ± 782 ng·h/mL
C max, geometric mean ([4]; SAD 180 mg fasted): (117) [36] ng/mL
C max, mean ± SD ([4]; SAD 180 mg fasted): 122 ± 43.7 ng/mL
t 1/2z, geometric mean ([4]; SAD 180 mg fasted): (27.1) [17] h
t 1/2z, mean ± SD ([4]; SAD 180 mg fasted): 27.4 ± 4.74 h
t last, median ([4]; SAD 180 mg fasted): 96.21 h
t max, median ([4]; SAD 180 mg fasted): 2.50 h
AUC (0 to infinity), geometric mean ([4]; SAD 400 mg fasted): (4,220) [49] ng·h/mL
AUC (0 to infinity), mean ± SD ([4]; SAD 400 mg fasted): 4,580 ± 2,240 ng·h/mL
C max, geometric mean ([4]; SAD 400 mg fasted): (261) [49] ng/mL
C max, mean ± SD ([4]; SAD 400 mg fasted): 285 ± 139 ng/mL
t 1/2z, geometric mean ([4]; SAD 400 mg fasted): (24.0) [26] h
t 1/2z, mean ± SD ([4]; SAD 400 mg fasted): 24.7 ± 6.47 h
t last, median ([4]; SAD 400 mg fasted): 96.16 h
t max, median ([4]; SAD 400 mg fasted): 3.00 h
AUC (0 to infinity), geometric mean ([4]; SAD 600 mg fasted): (8,900) [37] ng·h/mL
AUC (0 to infinity), mean ± SD ([4]; SAD 600 mg fasted): 9,640 ± 3,540 ng·h/mL
C max, geometric mean ([4]; SAD 600 mg fasted): (483) [39] ng/mL
C max, mean ± SD ([4]; SAD 600 mg fasted): 525 ± 206 ng/mL
t 1/2z, geometric mean ([4]; SAD 600 mg fasted): (23.9) [22] h
t 1/2z, mean ± SD ([4]; SAD 600 mg fasted): 24.4 ± 5.43 h
t last, median ([4]; SAD 600 mg fasted): 96.01 h
t max, median ([4]; SAD 600 mg fasted): 3.00 h
SMILES: CN1C(=O)c2cccc(OC(F)F)c2[C@H]2C[C@@H]1c1nc3ccc(-c4cnc(C5(N)CCC5)nc4)cc3n12 [Balinatunfib]
participants with at least one TEAE ([1]; 200 mg fasted (five of eight)): 62.5%
Any event TEAE, events ([1]; 200 mg fasted, N = 8): 7
Any event TEAE, participants ([1]; 200 mg fasted, N = 8): 5 (62.5) n (%)
Blood and lymphatic system disorders TEAE, events ([1]; 200 mg fasted, N = 8): 1
Blood and lymphatic system disorders TEAE, participants ([1]; 200 mg fasted, N = 8): 1 (12.5) n (%)
Blood pressure orthostatic decreased TEAE, events ([1]; 200 mg fasted, N = 8): 1
Blood pressure orthostatic decreased TEAE, participants ([1]; 200 mg fasted, N = 8): 1 (12.5) n (%)
Diarrhea TEAE, events ([1]; 200 mg fasted, N = 8): 1
Diarrhea TEAE, participants ([1]; 200 mg fasted, N = 8): 1 (12.5) n (%)
Dry skin TEAE, events ([1]; 200 mg fasted, N = 8): 1
Dry skin TEAE, participants ([1]; 200 mg fasted, N = 8): 1 (12.5) n (%)
Fatigue TEAE, events ([1]; 200 mg fasted, N = 8): 0
Fatigue TEAE, participants ([1]; 200 mg fasted, N = 8): 0 n (%)
Flatulence TEAE, events ([1]; 200 mg fasted, N = 8): 1
Flatulence TEAE, participants ([1]; 200 mg fasted, N = 8): 1 (12.5) n (%)
Gastrointestinal disorders TEAE, events ([1]; 200 mg fasted, N = 8): 2
Gastrointestinal disorders TEAE, participants ([1]; 200 mg fasted, N = 8): 2 (25.0) n (%)
General disorders and administration site conditions TEAE, events ([1]; 200 mg fasted, N = 8): 0
General disorders and administration site conditions TEAE, participants ([1]; 200 mg fasted, N = 8): 0 n (%)
Headache TEAE, events ([1]; 200 mg fasted, N = 8): 1
Headache TEAE, participants ([1]; 200 mg fasted, N = 8): 1 (12.5) n (%)
Investigations TEAE, events ([1]; 200 mg fasted, N = 8): 1
Investigations TEAE, participants ([1]; 200 mg fasted, N = 8): 1 (12.5) n (%)
Loss of consciousness TEAE, events ([1]; 200 mg fasted, N = 8): 1
Loss of consciousness TEAE, participants ([1]; 200 mg fasted, N = 8): 1 (12.5) n (%)
Muscle tightness TEAE, events ([1]; 200 mg fasted, N = 8): 0
Muscle tightness TEAE, participants ([1]; 200 mg fasted, N = 8): 0 n (%)
Musculoskeletal and connective tissue disorders TEAE, events ([1]; 200 mg fasted, N = 8): 0
Musculoskeletal and connective tissue disorders TEAE, participants ([1]; 200 mg fasted, N = 8): 0 n (%)
Nervous system disorders TEAE, events ([1]; 200 mg fasted, N = 8): 2
Nervous system disorders TEAE, participants ([1]; 200 mg fasted, N = 8): 2 (25.0) n (%)
Neutropenia TEAE, events ([1]; 200 mg fasted, N = 8): 1
Neutropenia TEAE, participants ([1]; 200 mg fasted, N = 8): 1 (12.5) n (%)
Skin and subcutaneous tissue disorders TEAE, events ([1]; 200 mg fasted, N = 8): 1
Skin and subcutaneous tissue disorders TEAE, participants ([1]; 200 mg fasted, N = 8): 1 (12.5) n (%)
Tendonitis TEAE, events ([1]; 200 mg fasted, N = 8): 0
Tendonitis TEAE, participants ([1]; 200 mg fasted, N = 8): 0 n (%)
neutrophil count in the participant with Grade 2 neutropenia ([1]; 200 mg fasted, Period 1, normal range 1.46–5.85): 1.42e+09 L⁻¹
participants with at least one TEAE ([1]; 200 mg fed (four of six)): 66.7%
Any event TEAE, events ([1]; 200 mg fed, N = 6): 6
Any event TEAE, participants ([1]; 200 mg fed, N = 6): 4 (66.7) n (%)
Blood and lymphatic system disorders TEAE, events ([1]; 200 mg fed, N = 6): 0
Blood and lymphatic system disorders TEAE, participants ([1]; 200 mg fed, N = 6): 0 n (%)
Blood pressure orthostatic decreased TEAE, events ([1]; 200 mg fed, N = 6): 1
Blood pressure orthostatic decreased TEAE, participants ([1]; 200 mg fed, N = 6): 1 (16.7) n (%)
Diarrhea TEAE, events ([1]; 200 mg fed, N = 6): 1
Diarrhea TEAE, participants ([1]; 200 mg fed, N = 6): 1 (16.7) n (%)
Dry skin TEAE, events ([1]; 200 mg fed, N = 6): 0
Dry skin TEAE, participants ([1]; 200 mg fed, N = 6): 0 n (%)
Fatigue TEAE, events ([1]; 200 mg fed, N = 6): 1
Fatigue TEAE, participants ([1]; 200 mg fed, N = 6): 1 (16.7) n (%)
Flatulence TEAE, events ([1]; 200 mg fed, N = 6): 0
Flatulence TEAE, participants ([1]; 200 mg fed, N = 6): 0 n (%)
Gastrointestinal disorders TEAE, events ([1]; 200 mg fed, N = 6): 1
Gastrointestinal disorders TEAE, participants ([1]; 200 mg fed, N = 6): 1 (16.7) n (%)
General disorders and administration site conditions TEAE, events ([1]; 200 mg fed, N = 6): 1
General disorders and administration site conditions TEAE, participants ([1]; 200 mg fed, N = 6): 1 (16.7) n (%)
Headache TEAE, events ([1]; 200 mg fed, N = 6): 1
Headache TEAE, participants ([1]; 200 mg fed, N = 6): 1 (16.7) n (%)
Investigations TEAE, events ([1]; 200 mg fed, N = 6): 1
Investigations TEAE, participants ([1]; 200 mg fed, N = 6): 1 (16.7) n (%)
Loss of consciousness TEAE, events ([1]; 200 mg fed, N = 6): 0
Loss of consciousness TEAE, participants ([1]; 200 mg fed, N = 6): 0 n (%)
Muscle tightness TEAE, events ([1]; 200 mg fed, N = 6): 1
Muscle tightness TEAE, participants ([1]; 200 mg fed, N = 6): 1 (16.7) n (%)
Musculoskeletal and connective tissue disorders TEAE, events ([1]; 200 mg fed, N = 6): 2
Musculoskeletal and connective tissue disorders TEAE, participants ([1]; 200 mg fed, N = 6): 2 (33.3) n (%)
Nervous system disorders TEAE, events ([1]; 200 mg fed, N = 6): 1
Nervous system disorders TEAE, participants ([1]; 200 mg fed, N = 6): 1 (16.7) n (%)
Neutropenia TEAE, events ([1]; 200 mg fed, N = 6): 0
Neutropenia TEAE, participants ([1]; 200 mg fed, N = 6): 0 n (%)
Skin and subcutaneous tissue disorders TEAE, events ([1]; 200 mg fed, N = 6): 0
Skin and subcutaneous tissue disorders TEAE, participants ([1]; 200 mg fed, N = 6): 0 n (%)
Tendonitis TEAE, events ([1]; 200 mg fed, N = 6): 1
Tendonitis TEAE, participants ([1]; 200 mg fed, N = 6): 1 (16.7) n (%)
Grade ≥ 3 TEAE, treatment-emergent SAEs, AESIs ([1]; food effect study): No participants
bioavailability ([2]; across animal species): moderate to high
fraction unbound ([2]; preclinical studies): high
tissue distribution ([2]; preclinical studies): high
plasma concentrations ([4]; listed as balinatunfib): In the SAD study, all doses were administered under fasted conditions. The PK parameters were not calculable for any participant receiving a single dose of 5 mg balinatunfib, as all concentrations were below the LLOQ (2 ng/mL).
